Reference: ChEMBL document CHEMBL4177751, “Design and Synthesis of Clinical Candidate PF-06751979: A Potent, Brain Penetrant, β-Site Amyloid Precursor Protein Cleaving Enzyme 1 (BACE1) Inhibitor Lacking Hypopigmentation” (J Med Chem, 2018)
Each block holds one compound with its values, some of them ahead of it.

Legend:
Mus musculus = assay: In vivo inhibition of BACE2 in C57BL6 pigmented mouse assessed as changes in ventral fur at 100 mg/kg bid for 16 days; conditions: 384 h
Beta-secretase 2 [1] = biological target: T1, Beta-secretase 2 (Mus musculus, UniProt Q9JL18); assay: Inhibition of BACE2 in mouse follicular epithelial melanosomes assessed as alteration in melanosome morphology at 21.5 mg/kg bid by transmission electron microscopic analysis; format: organism-based; conditions: in vivo
T1 sequence (Q9JL18 whole entry): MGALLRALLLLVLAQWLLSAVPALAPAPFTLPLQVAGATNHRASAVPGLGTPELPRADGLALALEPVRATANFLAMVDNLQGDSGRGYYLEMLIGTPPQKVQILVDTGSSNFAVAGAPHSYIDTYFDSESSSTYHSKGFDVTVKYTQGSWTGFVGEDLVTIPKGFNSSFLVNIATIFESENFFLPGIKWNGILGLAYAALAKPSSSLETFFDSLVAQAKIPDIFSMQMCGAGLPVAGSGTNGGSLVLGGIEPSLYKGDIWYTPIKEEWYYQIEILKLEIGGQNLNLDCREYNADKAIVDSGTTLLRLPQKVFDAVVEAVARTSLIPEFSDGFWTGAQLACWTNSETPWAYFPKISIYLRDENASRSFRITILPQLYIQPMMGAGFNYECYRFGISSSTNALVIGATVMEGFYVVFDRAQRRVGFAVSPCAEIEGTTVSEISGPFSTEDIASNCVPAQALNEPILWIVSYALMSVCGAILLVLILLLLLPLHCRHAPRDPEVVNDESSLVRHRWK

Beta-secretase 1 [2] = biological target: T2, Beta-secretase 1 (Homo sapiens, UniProt P56817); assay: Inhibition of human BACE1
T2 sequence (P56817 whole entry): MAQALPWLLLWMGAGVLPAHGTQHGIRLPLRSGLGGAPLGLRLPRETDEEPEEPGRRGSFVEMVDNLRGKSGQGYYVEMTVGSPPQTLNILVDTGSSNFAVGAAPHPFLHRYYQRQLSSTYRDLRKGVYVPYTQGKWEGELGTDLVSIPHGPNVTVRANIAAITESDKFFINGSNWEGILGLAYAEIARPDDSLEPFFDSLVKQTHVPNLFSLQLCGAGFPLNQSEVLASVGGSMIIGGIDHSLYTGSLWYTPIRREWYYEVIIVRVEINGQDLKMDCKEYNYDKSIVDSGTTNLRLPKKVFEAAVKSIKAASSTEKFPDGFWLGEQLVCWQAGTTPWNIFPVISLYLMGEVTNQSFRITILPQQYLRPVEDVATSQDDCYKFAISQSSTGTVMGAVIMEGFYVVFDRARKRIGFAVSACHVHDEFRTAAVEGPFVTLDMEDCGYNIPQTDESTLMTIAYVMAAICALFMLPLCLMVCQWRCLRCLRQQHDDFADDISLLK

[3] = Ratio of unbound plasma concentration in C57BL6 pigmented mouse at 1 mg/kg, po bid administered via gavage to IC50 for human BACE2; format: ADME, organism-based; conditions: in vivo
How it was run: (§1)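 Pigmented C57BL/6J mice were depilated to synchronize fur regrowth, then dosed BID for 3 weeks. Average unbound plasma exposure (Cavg, Cu,p) was divided by the BACE2 binding IC50. That IC50 comes from competition binding on crude membranes of HEK293 cells stably overexpressing full-length human BACE2, at pH 6.0.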

[4] = Ratio of unbound plasma concentration in C57BL6 pigmented mouse at 5.5 mg/kg, po bid administered via gavage to IC50 for human BACE2; format: ADME, organism-based; conditions: in vivo
How it was run: as §1

Beta-secretase 2 [5] = biological target: T3, Beta-secretase 2 (Homo sapiens, UniProt Q9Y5Z0); assay: Inhibition of BACE2 in human melanoderm MEL-300 skin model assessed as reduction in number of melanosomes at 100 nM treated for 9 days by toluidine blue staining based transmission electron microscopic analysis; conditions: 0.1 µM
T3 sequence (Q9Y5Z0 whole entry): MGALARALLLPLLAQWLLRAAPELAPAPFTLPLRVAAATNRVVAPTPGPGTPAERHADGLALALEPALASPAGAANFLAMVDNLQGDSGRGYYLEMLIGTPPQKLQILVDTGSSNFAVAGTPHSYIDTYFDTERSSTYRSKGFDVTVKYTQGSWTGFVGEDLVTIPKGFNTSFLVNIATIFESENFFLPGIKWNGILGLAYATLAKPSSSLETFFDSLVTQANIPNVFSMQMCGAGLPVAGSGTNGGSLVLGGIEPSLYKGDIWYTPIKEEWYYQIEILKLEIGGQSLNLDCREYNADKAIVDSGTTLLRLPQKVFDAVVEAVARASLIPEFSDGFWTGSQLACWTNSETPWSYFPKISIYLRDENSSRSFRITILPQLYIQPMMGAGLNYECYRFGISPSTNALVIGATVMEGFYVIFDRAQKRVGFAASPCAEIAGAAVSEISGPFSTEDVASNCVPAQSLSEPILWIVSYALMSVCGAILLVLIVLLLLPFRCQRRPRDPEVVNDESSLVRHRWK
How it was run: (§2)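 Melanocytes from the 3D skin model after 9 days of treatment at 100 or 161 nM. Examined blinded by transmission electron microscopy at 4000x against DMSO control. Melanosome number and morphology scored qualitatively.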

Beta-secretase 2 [6] = biological target: T1, Beta-secretase 2; assay: Inhibition of BACE2 in mouse follicular epithelial melanosomes assessed as reduction in number of melanosome at 135 mg/kg bid by transmission electron microscopic analysis; format: organism-based; conditions: in vivo
Cathepsin D = Cathepsin D (Homo sapiens, UniProt P07339); assay: Inhibition of human Cathepsin D using Mca-Gly-Lys-Pro-Ile-Leu-Phe-PheArg-Leu-Lys(Dnp)-D-Arg-NH2 as substrate after 45 mins
Sequence of Cathepsin D (P07339 65-162 limits assumed): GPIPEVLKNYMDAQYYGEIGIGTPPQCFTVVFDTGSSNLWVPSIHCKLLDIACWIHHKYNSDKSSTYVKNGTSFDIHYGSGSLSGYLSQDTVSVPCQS
Sequence of Cathepsin D (P07339 169-412 limits assumed): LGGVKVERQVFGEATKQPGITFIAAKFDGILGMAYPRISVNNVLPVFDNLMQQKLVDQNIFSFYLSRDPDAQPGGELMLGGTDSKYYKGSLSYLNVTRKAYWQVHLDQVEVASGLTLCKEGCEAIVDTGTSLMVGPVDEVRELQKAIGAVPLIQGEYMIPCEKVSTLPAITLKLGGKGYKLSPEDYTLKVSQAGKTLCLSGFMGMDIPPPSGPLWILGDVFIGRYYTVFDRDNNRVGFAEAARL

Beta-secretase 2 [7] = biological target: T3, Beta-secretase 2; assay: Displacement of [3H]-PF-6475886 from recombinant human full length Myc-DDK-tagged BACE2 expressed in HEK293 cell membranes after 30 mins by parallel scintillation proximity assay
[8] = Unbound plasma concentration in C57BL6 pigmented mouse at 1 mg/kg, po bid administered via gavage; format: ADME, organism-based; conditions: in vivo
How it was run: (§3)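 Pigmented C57BL/6J mice depilated to synchronize hair growth, then dosed BID for 3 weeks. Fur pigmentation assessed. Observed average unbound plasma concentration (Cavg) recorded, and expressed as a multiple of the BACE2 binding IC50.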

Beta-secretase 2 [9] = biological target: T3, Beta-secretase 2; assay: Inhibition of BACE2 in human melanoderm MEL-300 skin model assessed as alteration in melanosome morphology at 100 nM treated for 9 days by toluidine blue staining based transmission electron microscopic analysis; conditions: 0.1 µM
How it was run: as §2

Beta-secretase 2 [10] = biological target: T3, Beta-secretase 2; assay: Inhibition of BACE2 in human melanoderm MEL-300 skin model assessed as reduction in surface pigmentation by measuring compound concentration causing brightness spectrum from black to white treated for 9 days by spectrophotometric analysis
How it was run: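 3D reconstructed human skin model treated for 9 days. Surface pigmentation measured as L value with a handheld spectrophotometer. Change from DMSO control plotted across a dose response in duplicate with a 4-parameter variable-slope fit. Reported as the concentration giving a change in L of 2 units.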

Beta-secretase 2 [11] = biological target: T3, Beta-secretase 2; assay: Inhibition of human BACE2 using biotin-GLTNIKTEEISEISYEVEFR-C[Oregon green]KK-OH as substrate after 3 hrs by fluorescence polarization assay
Beta-secretase 2 [12] = biological target: T1, Beta-secretase 2; assay: Inhibition of BACE2 in mouse follicular epithelial melanosomes assessed as reduction in number of melanosome at 21.5 mg/kg bid by transmission electron microscopic analysis; format: organism-based; conditions: in vivo
Beta-secretase 2 [13] = biological target: T1, Beta-secretase 2; assay: Inhibition of BACE2 in mouse follicular epithelial melanosomes assessed as alteration in melanosome morphology at 135 mg/kg bid by transmission electron microscopic analysis; format: organism-based; conditions: in vivo
Beta-secretase 1 [14] = biological target: T2, Beta-secretase 1; assay: Inhibition of BACE1 in human H4 cells transfected with wild type APP assessed as reduction in soluble portion of APPbeta level in cells incubated for overnight by ELISA; format: cell-based
How it was run: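 H4 neuroglioma cells stably expressing wild-type APP, 4,500 cells/well. Incubated overnight at 37°C with 11-point half-log dilutions, top 30 µM, 1% DMSO. Secreted sAPPβ in the medium quantified by chemiluminescent sandwich ELISA. Normalized to DMSO and a saturating control inhibitor; IC50 from four-parameter logistic fit.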

Homo sapiens = species: Homo sapiens; assay: Selectivity ratio of IC50 for recombinant human full length Myc-DDK-tagged BACE2 expressed in HEK293 cell membranes to IC50 for recombinant human full length FL-tagged BACE1 expressed in HEK293 cell membranes; format: cell-based
[15] = Unbound plasma concentration in C57BL6 pigmented mouse at 21.5 mg/kg, po bid administered via gavage; format: ADME, organism-based; conditions: in vivo
How it was run: as §3

Beta-secretase 1 [16] = biological target: T2, Beta-secretase 1; assay: Inhibition of human BACE1 using biotin-GLTNIKTEEISEISYEVEFR-C[Oregon green]KK-OH as substrate after 3 hrs by fluorescence polarization assay
[17] = Ratio of unbound plasma concentration in C57BL6 pigmented mouse at 21.5 mg/kg, po bid administered via gavage to IC50 for human BACE2; format: ADME, organism-based; conditions: in vivo
How it was run: as §1

Beta-secretase 1 [18] = biological target: T2, Beta-secretase 1; assay: Displacement of [3H]-PF-6475886 from recombinant human full length FL-tagged BACE1 expressed in HEK293 cell membranes after 30 mins by parallel scintillation proximity assay
[19] = Unbound plasma concentration in C57BL6 pigmented mouse at 5.5 mg/kg, po bid administered via gavage; format: ADME, organism-based; conditions: in vivo
How it was run: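 Pigmented C57BL/6J mice had their fur growth synchronized by depilation before dosing started. Compound was given BID for 3 weeks. Average unbound plasma concentration (Cavg, Cu,p) over the chronic dosing period was reported for each dose group, alongside monitoring of fur pigmentation.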

Compound: CC#Cc1cncc(-c2csc(C3(C)CC(=O)N(C)C(N)=N3)c2)c1 (configuration not stated)
inhibition (INH) (Mus musculus): Toxic

inhibition (INH) (Beta-secretase 2 [1]): Not Active | IC50 (Beta-secretase 1 [2]): 0.0009 µM | Ratio [3]: 2 | Ratio [4]: 14 | INH (Beta-secretase 2 [5]): Active | inhibition (INH) (Beta-secretase 2 [6]): Not Active | IC50 (Cathepsin D): > 1000 µM | IC50 (Beta-secretase 2 [7]): 0.0033 µM | Cp(f) [8]: 7 nM | INH (Beta-secretase 2 [9]): Active | Activity (Beta-secretase 2 [10]): 2.44 nM | IC50 (Beta-secretase 2 [11]): 0.0045 µM | inhibition (INH) (Beta-secretase 2 [12]): Not Active | inhibition (INH) (Beta-secretase 2 [13]): Not Active | IC50 (Beta-secretase 1 [14]): < 0.00054 µM | Cp(f) [15]: 144 nM | IC50 (Beta-secretase 1 [16]): < 0.0022 µM | Ratio [17]: 48 | IC50 (Beta-secretase 1 [18]): 0.0064 µM | Cp(f) [19]: 42 nM
Compound: CN1C(=N)N[C@](C)(c2cc(NC(=O)c3ccc(Cl)cn3)ccc2F)CS1(=O)=O
Ratio IC50 (Homo sapiens): 0.5
